Test results as given in ChEMBL document CHEMBL4680231, “A glutathione-responsive photosensitizer with fluorescence resonance energy transfer characteristics for imaging-guided targeting photodynamic therapy” (Eur J Med Chem, 2020).
Activity calls are given as the source filed them. No cut-off for these calls is given here.

Tests used:
[1] = Prodrug activation in human HeLa cells assessed as increase in fluorescence at 10 uM after 8 hrs in presence of GSH by flow cytometric analysis; format: cell-based
Procedure, shortened: (§1)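 Cells (10^5 per confocal dish) were seeded in DMEM overnight at 37 °C, 5% CO2. They were pretreated with 5 mM GSH in DMEM, or medium alone, for 2 h, then washed. Compound at 10 μM was added for 8 h. Intracellular fluorescence was read by confocal microscopy (excitation 633 nm) or by flow cytometry under the same conditions.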

[2] = Photoactivity of compound in PBS with 0.05% Tween 80 assessed as singlet oxygen generation at 10 uM irradiated with 20 mW cm^-2 light in presence on GSH by DMA based fluorescence assay
[3] = system: H22; assay: Cytotoxicity against mouse H22 cells assessed as reduction cell viability preincubated for 24 hrs in dark condition followed by irradiated with 20 mW cm^-2 light by MTT assay; format: functional, cell-based
Procedure, shortened: (§2)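 MTT assay. About 6000 cells per well were seeded and left overnight at 37 °C, 5% CO2. Compound was added at a range of concentrations in DMEM (1% DMSO, 0.05% Tween 80) for 24 h in the dark, then the medium was replaced. Irradiated wells received a 670 nm LED at 20 mW·cm⁻² for 2 min (2.4 J·cm⁻²); dark wells were not irradiated. Cells were incubated overnight, then MTT for 4 h, DMSO added, OD read at 490 nm. Three independent experiments, each in sextuplicate. IC50 is the concentration killing 50% of cells.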

[4] = system: H22; assay: Photodynamic antitumor activity against mouse H22 cells implanted in Kunming mouse assessed as increase in apoptotic cells in tumour at 2 mg/kg, iv administered at […] post-implantation followed by irradiated with 100 mW/cm2 […] and measured up to 15 days by H and E staining based microscopic method; format: functional, organism-based; details: time 15.0 day
Procedure, shortened: (§3)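 Mice carried subcutaneous H22 tumours of about 50 mm³ and were randomised into 5 groups of 5. They received saline or compound at 2 mg/kg (100 μL) i.v. on days 1, 4 and 7. Light groups were irradiated at 670 nm, 100 mW/cm², 12 h after each dose. Tumour volume and body weight were recorded daily for 15 days. Tumours were then excised and weighed, fixed in 4% paraformaldehyde, paraffin-embedded and H&E stained. Apoptotic and necrotic areas were scored microscopically.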

[5] = system: A549; assay: Cytotoxicity against human A549 cells assessed as reduction cell viability up to 10 uM after 24 hrs in dark condition by MTT assay; format: cell-based; details: a549, 24 h; procedure, shortened: as §2
[6] = system: A549; assay: Cytotoxicity against human A549 cells assessed as reduction cell viability preincubated for 24 hrs in dark condition followed by irradiated with 20 mW cm^-2 light by MTT assay; format: functional, cell-based; procedure, shortened: as §2
[7] = Prodrug activation in mouse H22 cells assessed as increase in fluorescence at 10 uM after 8 hrs by confocal laser scanning microscopic method; format: cell-based; details: h22, 8 h; procedure, shortened: as §1
[8] = Prodrug activation in HELF cells assessed as increase in fluorescence at 10 uM after 8 hrs by confocal laser scanning microscopic method; format: cell-based; details: human, primary lung fibroblast; procedure, shortened: as §1
[9] = Drug uptake in tumour of Kunming mouse implanted with H22 cells at 2 mg/kg, iv and measured up to 24 hrs by FMT assay; format: ADME, organism-based, Neoplasm; details: in vivo
Procedure, shortened: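 Mice carried subcutaneous back tumours from H22 cells (10^7 cells/mL, 100 μL), used at about 50 mm³. They received a single tail-vein injection of 2 mg/kg (200 μL), with saline as control, 3 mice per group. Whole-body fluorescence molecular tomography was taken at 0, 2, 6, 12 and 24 h. At 24 h, tumour, heart, liver, spleen, lung and kidney were imaged ex vivo.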

[10] = system: H22; assay: Induction of ROS generation in mouse H22 cells at 10 uM incubated for 12 hrs irradiated with 20 mW cm^-2 light in presence of GSH by DCFH-DA staining based confocal laser scanning microscopic method; format: functional, cell-based
Procedure, shortened: (§4)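 Cells were seeded in confocal dishes overnight. Pretreatment was GSH 5 mM in DMEM for 2 h, or vitamin C 100 μM for 1 h, before compound at 10 μM for 12 h. DCFH-DA was added for 1 h, then 5 PBS washes and transfer to serum-free, phenol red-free DMEM. Cells were irradiated at 670 nm, 20 mW·cm⁻², for 3 min. Confocal imaging used λex 488 nm for DCF and 633 nm for the photosensitizer.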

[11] = Prodrug activation in mouse H22 cells assessed as increase in fluorescence at 10 uM after 8 hrs in presence of GSH by flow cytometric analysis; format: cell-based; details: h22, 8 h; procedure, shortened: as §1
[12] = Prodrug activation in HELF cells assessed as increase in fluorescence at 10 uM after 8 hrs in presence of GSH by confocal laser scanning microscopic method; format: cell-based; details: human, primary lung fibroblast; procedure, shortened: as §1
[13] = Prodrug activation in mouse H22 cells assessed as increase in fluorescence at 10 uM after 8 hrs by flow cytometric analysis; format: cell-based; details: h22, 8 h; procedure, shortened: as §1
[14] = Prodrug activation in human HeLa cells assessed as increase in fluorescence at 10 uM after 8 hrs in presence of GSH by confocal laser scanning microscopic method; format: cell-based; procedure, shortened: as §1
[15] = Prodrug activation in human A549 cells assessed as increase in fluorescence at 10 uM after 8 hrs by confocal laser scanning microscopic method; format: cell-based; details: a549, 8 h; procedure, shortened: as §1
[16] = Cytotoxicity against human HELF cells assessed as reduction cell viability up to 10 uM after 24 hrs in dark condition by MTT assay; format: cell-based; details: primary lung fibroblast; procedure, shortened: as §2
[17] = Prodrug activation in HELF cells assessed as increase in fluorescence at 10 uM after 8 hrs by flow cytometric analysis; format: cell-based; details: human, primary lung fibroblast; procedure, shortened: as §1
[18] = Prodrug activation in human A549 cells assessed as increase in fluorescence at 10 uM after 8 hrs in presence of GSH by confocal laser scanning microscopic method; format: cell-based; details: a549, 8 h; procedure, shortened: as §1
[19] = system: H22; assay: Photodynamic antitumor activity against mouse H22 cells implanted in Kunming mouse assessed as increase in necrotic cells in tumour at 2 mg/kg, iv administered at […] post-implantation followed by irradiated with 100 mW/cm2 […] and measured up to 15 days by H and E staining based microscopic method; format: functional, organism-based; details: time 15.0 day; procedure, shortened: as §3
[20] = system: H22; assay: Photodynamic antitumor activity against mouse H22 cells implanted in Kunming mouse assessed as reduction in tumour volume at 2 mg/kg, iv administered at […] post-implantation followed by irradiated with 100 mW/cm2 […] and measured up to 15 days; format: functional, organism-based; details: time 15.0 day; procedure, shortened: as §3
[21] = Prodrug activation in human HeLa cells assessed as increase in fluorescence at 10 uM after 8 hrs by confocal laser scanning microscopic method; format: cell-based; procedure, shortened: as §1
[22] = Photoactivity of compound in DMF assessed as singlet oxygen generation at 10 uM irradiated with 20 mW cm^-2 light by DMA based fluorescence assay; format: functional
[23] = system: HeLa; assay: Cytotoxicity against human HeLa cells assessed as reduction cell viability up to 10 uM after 24 hrs in dark condition by MTT assay; format: cell-based; procedure, shortened: as §2
[24] = system: HeLa; assay: Induction of ROS generation in human HeLa cells at 10 uM incubated for 12 hrs irradiated with 20 mW cm^-2 light in presence of GSH by DCFH-DA staining based confocal laser scanning microscopic method; format: functional, cell-based; procedure, shortened: as §4
[25] = system: H22; assay: Induction of ROS generation in mouse H22 cells at 10 uM incubated for 12 hrs irradiated with 20 mW cm^-2 light in presence of vitamin C by DCFH-DA staining based confocal laser scanning microscopic method; format: functional, cell-based; procedure, shortened: as §4

| Compound | Drug metabolism [1] | Drug metabolism [2] | Activity [4] | Activity [5] | Drug metabolism [7] | Drug metabolism [8] | Drug uptake [9] | Activity [10] | Drug metabolism [11] | Drug metabolism [12] | Drug metabolism [13] | Drug metabolism [14] | Drug metabolism [15] | Activity [16] | Drug metabolism [17] | Drug metabolism [18] | Activity [19] | Activity [20] | Drug metabolism [21] | Drug metabolism [22] | further results |
| --- | --- | --- | --- | --- | --- | --- | --- | --- | --- | --- | --- | --- | --- | --- | --- | --- | --- | --- | --- | --- | --- |
| COCCOCCOCCOc1ccc(/C=C/C2=[N+]3C(=C(c4ccc(OCc5cn(CCSSCCn6cc(COc7ccc(C8=C9C(C)=CC(/C=C/c%10ccc(N(C)C)cc%10)=[N+]9[B-](F)(F)n9c(/C=C/c%10ccc(N(C)C)cc%10)cc(C)c98)cc7)nn6)nn5)cc4)c4c(C)c(I)c(/C=C/c5ccc(OCCOCCOCCOC)cc5)n4[B-]3(F)F)C(C)=C2I)cc1 | Metabolite_Detected | Metabolite detected | Active | Non-Toxic | Metabolite_Detected | Metabolite_Notdetected | Active | Active | Metabolite_Detected | Metabolite_Detected | Metabolite_Detected | Metabolite_Detected | Metabolite_Detected | Non-Toxic | Metabolite_Notdetected | Metabolite_Detected | Active | Active | Metabolite_Detected | Metabolite not detected | IC50 ([3]; H22, light or radiation study): 0.48 µM; IC50 ([6]; A549, light or radiation study): 0.44 µM; Activity [23]: Non-Toxic; Activity [24]: Active; Activity [25]: inactive |
| COCCOCCOCCOc1ccc(/C=C/C2=[N+]3C(=C(c4ccc(OCc5cn(CCCCCCn6cc(COc7ccc(C8=C9C(C)=CC(/C=C/c%10ccc(N(C)C)cc%10)=[N+]9[B-](F)(F)n9c(/C=C/c%10ccc(N(C)C)cc%10)cc(C)c98)cc7)nn6)nn5)cc4)c4c(C)c(I)c(/C=C/c5ccc(OCCOCCOCCOC)cc5)n4[B-]3(F)F)C(C)=C2I)cc1 | Metabolite_Notdetected | Metabolite not detected | Active | Non-Toxic | Metabolite_Notdetected | Metabolite_Notdetected | Active | inactive | Metabolite_Notdetected | Metabolite_Notdetected | Metabolite_Notdetected | Metabolite_Notdetected | Metabolite_Notdetected | Non-Toxic | Metabolite_Notdetected | Metabolite_Notdetected | Active | Active | Metabolite_Notdetected | Metabolite not detected | Activity [3]: inactive; Activity [6]: inactive; Activity [23]: Non-Toxic; Activity [24]: inactive; Activity [25]: inactive |
